Experimental data from paper PMC4415995 (Advances in Therapy, 2015).
Marks after values point to notes of the source that are not given here.

How the values were obtained:
[1] = system: Japanese patients with T2DM; assay: Sigmoid E max model regression of change in UGE on plasma luseogliflozin AUC; assay type: in vivo, human
SGLT2 = conditions: read-out: 50% inhibitory concentration (IC50); cited from earlier work
[2] = system: Japanese patients with T2DM; assay: Plasma glucose concentrations, 7-day once-daily dosing; assay type: in vivo, human
Method in brief: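 Plasma glucose was measured by a glucose dehydrogenase enzymatic UV method. Sampling was pre-breakfast/pre-dose and 0.5–24 h after breakfast on Day −1, after dosing on Days 1 and 7, and pre-breakfast on Days 11 and 14. Standardized ~600 kcal meals were given, with lunch and dinner at 4 and 12 h. AUC, Cmax and tmax were non-compartmental. MPG was the mean of the 0, 2, 4, 6, 12, 14 and 16 h values. LS mean difference vs placebo with 95% CI.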

What does the source list for CCOc1ccc(Cc2cc([C@@H]3S[C@H](CO)[C@@H](O)[C@H](O)[C@H]3O)c(OC)cc2C)cc1 [Luseogliflozin, (1S)-1,5-anhydro-1-[5-(4-ethoxybenzyl)-2-methoxy-4-methylphenyl]-1-thio-D-glucitol]?
UGE as share of the maximal UGE value estimated using the E max model ([1]; 5 mg OD, after 7 days): approximately 85%; E max (maximum change in UGE), estimate (95% CI) ([1]; values on Day 1 and 7): 119 g/day; IC50 (SGLT2): 2.26 nM; FPG (24 h after dose) ([2]; 0.5 mg OD, Day 1): 156 ± 23 mg/dL; FPG (24 h after dose) LS mean difference vs placebo (95% CI) ([2]; 0.5 mg OD, Day 1): −7.15 (−16.0, 1.71) mg/dL; MPG0–16h ([2]; 0.5 mg OD, Day 1): 224 ± 38.8 mg/dL; MPG0–16h LS mean difference vs placebo (95% CI) ([2]; 0.5 mg OD, Day 1): −6.39 (−16.6, 3.79) mg/dL; Plasma glucose AUC0–4h (after breakfast) ([2]; 0.5 mg OD, Day 1): 946 ± 175 mg·h/dL; Plasma glucose AUC0–4h (after breakfast) LS mean difference vs placebo (95% CI) ([2]; 0.5 mg OD, Day 1): 29.4 (−25.0, 83.8) mg h/dL; Plasma glucose AUC4–8h (after lunch) ([2]; 0.5 mg OD, Day 1): 915 ± 207 mg·h/dL; Plasma glucose AUC4–8h (after lunch) LS mean difference vs placebo (95% CI) ([2]; 0.5 mg OD, Day 1): −111 (−191, −31.1)* mg h/dL; Plasma glucose AUC12–16h (after dinner) ([2]; 0.5 mg OD, Day 1): 989 ± 114 mg·h/dL; Plasma glucose AUC12–16h (after dinner) LS mean difference vs placebo (95% CI) ([2]; 0.5 mg OD, Day 1): −16.3 (−69.6, 37.0) mg h/dL; Plasma glucose C max0–4h (after breakfast) ([2]; 0.5 mg OD, Day 1): 278 ± 53.0 mg/dL; Plasma glucose C max4–8h (after lunch) ([2]; 0.5 mg OD, Day 1): 259 ± 52.3 mg/dL; Plasma glucose C max4–8h (after lunch) LS mean difference vs placebo (95% CI) ([2]; 0.5 mg OD, Day 1): −43.5 (−68.5, −18.5)* mg/dL; Plasma glucose C max12–16h (after dinner) ([2]; 0.5 mg OD, Day 1): 286 ± 32.5 mg/dL; Plasma glucose C max12–16h (after dinner) LS mean difference vs placebo (95% CI) ([2]; 0.5 mg OD, Day 1): −16.0 (−35.0, 3.05) mg/dL; FPG (24 h after dose) ([2]; 0.5 mg OD, Day 7): 145 ± 18 mg/dL; FPG (24 h after dose) LS mean difference vs placebo (95% CI) ([2]; 0.5 mg OD, Day 7): −18.4 (−31.1, −5.75)* mg/dL; MPG0–16h ([2]; 0.5 mg OD, Day 7): 204 ± 35.3 mg/dL; MPG0–16h LS mean difference vs placebo (95% CI) ([2]; 0.5 mg OD, Day 7): −25.0 (−42.2, −7.90)* mg/dL; Plasma glucose AUC0–4h (after breakfast) ([2]; 0.5 mg OD, Day 7): 810 ± 156 mg·h/dL; Plasma glucose AUC0–4h (after breakfast) LS mean difference vs placebo (95% CI) ([2]; 0.5 mg OD, Day 7): −108 (−186, −29.3)* mg h/dL; Plasma glucose AUC4–8h (after lunch) ([2]; 0.5 mg OD, Day 7): 887 ± 209 mg·h/dL; Plasma glucose AUC4–8h (after lunch) LS mean difference vs placebo (95% CI) ([2]; 0.5 mg OD, Day 7): −165 (−267, −64.2)* mg h/dL; Plasma glucose AUC12–16h (after dinner) ([2]; 0.5 mg OD, Day 7): 924 ± 108 mg·h/dL; Plasma glucose AUC12–16h (after dinner) LS mean difference vs placebo (95% CI) ([2]; 0.5 mg OD, Day 7): −44.7 (−122, 32.2) mg h/dL; Plasma glucose C max0–4h (after breakfast) ([2]; 0.5 mg OD, Day 7): 243 ± 42.1 mg/dL; Plasma glucose C max4–8h (after lunch) ([2]; 0.5 mg OD, Day 7): 256 ± 61.7 mg/dL; Plasma glucose C max4–8h (after lunch) LS mean difference vs placebo (95% CI) ([2]; 0.5 mg OD, Day 7): −46.2 (−76.1, −16.3)* mg/dL; Plasma glucose C max12–16h (after dinner) ([2]; 0.5 mg OD, Day 7): 274 ± 34.6 mg/dL; Plasma glucose C max12–16h (after dinner) LS mean difference vs placebo (95% CI) ([2]; 0.5 mg OD, Day 7): −9.79 (−35.5, 15.9) mg/dL; FPG (24 h after dose) ([2]; 1 mg OD, Day 1): 146 ± 25 mg/dL; FPG (24 h after dose) LS mean difference vs placebo (95% CI) ([2]; 1 mg OD, Day 1): −7.90 (−16.6, 0.795) mg/dL; MPG0–16h ([2]; 1 mg OD, Day 1): 188 ± 30.0 mg/dL; MPG0–16h LS mean difference vs placebo (95% CI) ([2]; 1 mg OD, Day 1): −18.4 (−28.3, −8.55)* mg/dL; Plasma glucose AUC0–4h (after breakfast) ([2]; 1 mg OD, Day 1): 812 ± 158 mg·h/dL; Plasma glucose AUC0–4h (after breakfast) LS mean difference vs placebo (95% CI) ([2]; 1 mg OD, Day 1): −48.9 (−102, 4.37) mg h/dL; Plasma glucose AUC4–8h (after lunch) ([2]; 1 mg OD, Day 1): 766 ± 131 mg·h/dL; Plasma glucose AUC4–8h (after lunch) LS mean difference vs placebo (95% CI) ([2]; 1 mg OD, Day 1): −89.1 (−166, −11.9)* mg h/dL; Plasma glucose AUC12–16h (after dinner) ([2]; 1 mg OD, Day 1): 851 ± 117 mg·h/dL; Plasma glucose AUC12–16h (after dinner) LS mean difference vs placebo (95% CI) ([2]; 1 mg OD, Day 1): −91.4 (−142, −40.8)* mg h/dL; Plasma glucose C max0–4h (after breakfast) ([2]; 1 mg OD, Day 1): 255 ± 44.1 mg/dL; Plasma glucose C max4–8h (after lunch) ([2]; 1 mg OD, Day 1): 223 ± 33.7 mg/dL; Plasma glucose C max4–8h (after lunch) LS mean difference vs placebo (95% CI) ([2]; 1 mg OD, Day 1): −30.5 (−54.1, −7.02)* mg/dL; Plasma glucose C max12–16h (after dinner) ([2]; 1 mg OD, Day 1): 255 ± 37.3 mg/dL; Plasma glucose C max12–16h (after dinner) LS mean difference vs placebo (95% CI) ([2]; 1 mg OD, Day 1): −31.3 (−49.4, −13.3)* mg/dL; FPG (24 h after dose) ([2]; 1 mg OD, Day 7): 139 ± 14 mg/dL; FPG (24 h after dose) LS mean difference vs placebo (95% CI) ([2]; 1 mg OD, Day 7): −18.1 (−30.5, −5.62)* mg/dL; MPG0–16h ([2]; 1 mg OD, Day 7): 184 ± 24.0 mg/dL; MPG0–16h LS mean difference vs placebo (95% CI) ([2]; 1 mg OD, Day 7): −27.5 (−44.1, −10.8)* mg/dL; Plasma glucose AUC0–4h (after breakfast) ([2]; 1 mg OD, Day 7): 780 ± 116 mg·h/dL; Plasma glucose AUC0–4h (after breakfast) LS mean difference vs placebo (95% CI) ([2]; 1 mg OD, Day 7): −96.7 (−173, −20.0)* mg h/dL; Plasma glucose AUC4–8h (after lunch) ([2]; 1 mg OD, Day 7): 787 ± 126 mg·h/dL; Plasma glucose AUC4–8h (after lunch) LS mean difference vs placebo (95% CI) ([2]; 1 mg OD, Day 7): −138 (−236, −40.8)* mg h/dL; Plasma glucose AUC12–16h (after dinner) ([2]; 1 mg OD, Day 7): 824 ± 125 mg·h/dL; Plasma glucose AUC12–16h (after dinner) LS mean difference vs placebo (95% CI) ([2]; 1 mg OD, Day 7): −96.2 (−169, −23.2)* mg h/dL; Plasma glucose C max0–4h (after breakfast) ([2]; 1 mg OD, Day 7): 240 ± 31.3 mg/dL; Plasma glucose C max4–8h (after lunch) ([2]; 1 mg OD, Day 7): 229 ± 33.7 mg/dL; Plasma glucose C max4–8h (after lunch) LS mean difference vs placebo (95% CI) ([2]; 1 mg OD, Day 7): −34.7 (−62.8, −6.53)* mg/dL
